{
  "source": "ChEMBL document CHEMBL4038302",
  "about": "“Fibroblast Activation Protein α Activated Tripeptide Bufadienolide Antitumor Prodrug with Reduced Cardiotoxicity” (J Med Chem, 2017)",
  "key": {"[1]": {"assay": "(§1) In vivo prodrug activation in tumor of BALB/C nude mouse xenografted with human MDA-MB-231 cells assessed as FAP-alpha mediated (S)-((3S,5R,8R,9S,10S,11S,13R,14S,17R)-11,14-dihydroxy-10,13-dimethyl-12-oxo-17-(2-oxo-2H-pyran-5-yl)hexadecahydro-1H-cyclopenta[a]phenanthren-3-yl) 2-amino-3-(1H-indol-3-yl)propanoate formation at 40 umol/L by LC-MS/MS analysis", "parameters": "species or system Neoplasm", "outline": "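Tumour and heart tissue weighed and homogenized on ice in PBS, pH 7.4, then incubated with prodrug at 40 μmol/L. Bufalin at 2 μmol/L added as internal standard; reaction stopped with acetonitrile and spun at 18 000g for 30 min. Active form quantified by LC-MS/MS against a standard curve of 0.625–40 μmol/L; mean ± SEM of three samples.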"}, "Prolyl endopeptidase FAP [2]": {"molecular_target": "T1, Prolyl endopeptidase FAP (Homo sapiens, UniProt Q12884)", "T1 sequence (Q12884 whole entry)": "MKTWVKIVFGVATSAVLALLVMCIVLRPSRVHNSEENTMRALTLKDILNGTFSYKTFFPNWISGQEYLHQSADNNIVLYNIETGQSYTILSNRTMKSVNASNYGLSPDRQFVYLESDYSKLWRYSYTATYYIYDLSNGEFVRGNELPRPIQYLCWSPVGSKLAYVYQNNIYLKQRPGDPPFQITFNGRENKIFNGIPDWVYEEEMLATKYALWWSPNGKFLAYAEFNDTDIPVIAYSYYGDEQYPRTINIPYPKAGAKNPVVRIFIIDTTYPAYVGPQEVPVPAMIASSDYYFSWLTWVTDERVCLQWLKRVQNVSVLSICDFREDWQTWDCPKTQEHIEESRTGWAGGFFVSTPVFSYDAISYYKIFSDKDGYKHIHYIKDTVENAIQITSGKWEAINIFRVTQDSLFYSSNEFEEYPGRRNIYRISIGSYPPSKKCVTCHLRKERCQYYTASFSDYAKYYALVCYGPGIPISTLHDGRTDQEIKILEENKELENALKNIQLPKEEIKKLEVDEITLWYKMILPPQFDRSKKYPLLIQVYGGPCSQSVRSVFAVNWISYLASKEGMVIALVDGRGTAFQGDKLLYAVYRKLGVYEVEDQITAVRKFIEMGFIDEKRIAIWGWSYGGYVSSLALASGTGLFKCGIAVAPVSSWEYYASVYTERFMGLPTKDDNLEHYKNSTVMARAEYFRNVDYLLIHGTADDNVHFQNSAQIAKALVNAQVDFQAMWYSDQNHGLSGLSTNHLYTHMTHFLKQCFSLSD", "assay": "(§2) Prodrug activation assessed as recombinant human FAP-alpha mediated (S)-((3S,5R,8R,9S,10S,11S,13R,14S,17R)-11,14-dihydroxy-10,13-dimethyl-12-oxo-17-(2-oxo-2H-pyran-5-yl)hexadecahydro-1H-cyclopenta[a]phenanthren-3-yl) 2-amino-3-(1H-indol-3-yl)propanoate formation by measuring intrinsic clearance at 40 umol/L after 6 hrs by UPLC-MS/MS analysis", "conditions": "40 µM"}, "Prolyl endopeptidase FAP [3]": {"molecular_target": "T1, Prolyl endopeptidase FAP", "assay": "as §2, with “formation” for “formation by measuring intrinsic clearance”, “hrs in presence of FAP-alpha inhibitor talabostat” for “hrs”", "conditions": "40 µM", "outline": "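Prodrug at 40 μmol/L incubated with rhFAPα at 0.45 μg/mL in 0.2 mL buffer at 37 °C for 6 h, with bufalin at 2 μmol/L as internal standard. Stopped with acetonitrile and spun at 18 000g for 15 min. Released active form measured by UPLC-MS/MS via peak-area ratio against a standard curve of 0.625–40 μmol/L.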"}, "MCF7": {"tested_on": "MCF7", "assay": "Antiproliferative activity against FAP-alpha deficient human MCF7 cells incubated for 48 hrs by MTT assay", "type": "functional, cell-based", "conditions": "MCF7, 48 h", "outline": "(§3)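 Cells grown in DMEM with 10% FBS and 1% penicillin-streptomycin at 37 °C, 5% CO2; 10% heat-inactivated FBS used during cytotoxicity testing to exclude serum FAP activity. Viability read by MTT; IC50 as mean ± SEM of at least three independent experiments. Transfected lines were made from MDA-MB-231 with human FAPα plasmid or empty pCMV6-Entry vector and checked by Western blot at 48 h.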"}, "Mus musculus [4]": {"tested_on": "Mus musculus", "assay": "Cardiotoxicity in BALB/C nude mouse xenografted with human MDA-MB-231 cells assessed as change in left ventricular internal systole dimension at 12 umol/kg, iv administered starting on day 5 measured after day 22 by echocardiography", "type": "toxicity, organism-based", "conditions": "in vivo", "outline": "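Same MDA-MB-231 xenograft mice, given daily iv doses in 5% HS15 from day 5. After 22 days of dosing, transthoracic echocardiography with a 21 MHz transducer under 1.5% isoflurane, supine. M-mode images taken from the parasternal short-axis view at the papillary muscle; IVSd, IVSs, LVIDd and LVIDs derived, n = 6.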"}, "Mus musculus [5]": {"tested_on": "Mus musculus", "assay": "Nephrotoxicity in BALB/C nude mouse xenografted with human MDA-MB-231 cells at 12 umol/kg, iv administered starting on day 5 measured after day 22 by hematoxylin-eosin staining-based assay", "type": "toxicity, organism-based", "conditions": "in vivo", "outline": "(§4)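 Tissues from dosed xenograft mice fixed for 24 h and paraffin-embedded. Sections of 5 μm, H&E stained; heart, liver, spleen, lung, kidney and femur examined by a pathologist blind to treatment.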"}, "MDA-MB-231 [6]": {"tested_on": "MDA-MB-231", "assay": "Antiproliferative activity against human MDA-MB-231 cells transfected with human FAP-alpha incubated for 48 hrs by MTT assay", "type": "functional, cell-based", "conditions": "MDA-MB-231, 48 h", "outline": "as §3"}, "Mus musculus [7]": {"tested_on": "Mus musculus", "assay": "Cardiotoxicity in BALB/C nude mouse xenografted with human MDA-MB-231 cells assessed as change in LDH level at 12 umol/kg, iv administered starting on day 5 measured after day 22", "type": "toxicity, organism-based", "conditions": "in vivo", "outline": "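Serum from xenograft mice given daily iv doses in 5% HS15: blood taken by cardiac puncture before sacrifice and spun at 3000 rpm for 20 min at 4 °C. D-LDH activity measured with a colorimetric kit. Mean ± SEM, n = 6; one-way ANOVA with Tukey's test against the 5% HS15 control.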"}, "[8]": {"assay": "as §1, with “Ratio of invivo” for “In vivo”, “formation in absence of talabostat to FAP-alpha mediated (S)-((3S,5R,8R,9S,10S,11S,13R,14S,17R)-11,14-dihydroxy-10,13-dimethyl-12-oxo-17-(2-oxo-2H-pyran-5-yl)hexadecahydro-1H-cyclopenta[a]phenanthren-3-yl) 2-amino-3-(1H-indol-3-yl)propanoate formation in presence of talabostat” for “formation”", "parameters": "species or system Neoplasm"}, "Mus musculus [9]": {"tested_on": "Mus musculus", "assay": "Hepatotoxicity in BALB/C nude mouse xenografted with human MDA-MB-231 cells at 12 umol/kg, iv administered starting on day 5 measured after day 22 by hematoxylin-eosin staining-based assay", "type": "toxicity, organism-based", "conditions": "in vivo", "outline": "as §4"}, "[10]": {"assay": "Cytotoxicity in BMSC (unknown origin) assessed as cell viability at 1000 nmol/L after 72 hrs by MTT assay", "type": "cell-based", "conditions": "unidentified, 1 µM"}, "MDA-MB-435": {"tested_on": "MDA-MB-435", "assay": "Antiproliferative activity against wild type human MDA-MB-435 cells expressing FAP-alpha incubated for 48 hrs by MTT assay", "type": "functional, cell-based", "conditions": "MDA-MB-435, 48 h", "outline": "as §3"}, "MDA-MB-231 [11]": {"tested_on": "MDA-MB-231", "assay": "Induction of apoptosis in human MDA-MB-231 cells xenografted in BALB/C nude mouse at 4 umol/kg, iv administered starting on day 5 measured after day 22 by tunnel assay relative to control", "type": "functional", "conditions": "in the assay text read “12 umol/kg” for “4 umol/kg”", "outline": "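Paraffin tumour sections from dosed xenograft mice stained by in situ cell death detection (TUNEL), examined blind to treatment. Percentage of apoptotic cells quantified by image analysis. Mean ± SEM, n = 6, versus the 5% HS15 control.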"}, "Mus musculus [12]": {"tested_on": "Mus musculus", "assay": "Acute toxicity in Kunming mouse assessed as mortality at 12 umol/kg, iv after 8 hrs post dose", "type": "organism-based", "conditions": "in vivo"}},
  "data": [
    {"compound": "C[C@]12CC[C@H](OC(=O)[C@H](Cc3c[nH]c4ccccc34)NC(=O)[C@@H]3CCCN3C(=O)CNC(=O)OCc3ccccc3)C[C@H]1CC[C@@H]1[C@@H]2[C@H](O)C(=O)[C@]2(C)[C@@H](c3ccc(=O)oc3)CC[C@]12O", "values": [
      {"measurement": "Drug metabolism", "setting": "[1]", "result": 19.82, "unit": "µmol/L"},
      {"measurement": "CL", "setting": "Prolyl endopeptidase FAP [2]", "result": 65890, "unit": "µL/min/mg"},
      {"measurement": "Drug metabolism", "setting": "Prolyl endopeptidase FAP [3]", "result": "Metabolite_Notdetected"},
      {"measurement": "IC50", "setting": "MCF7", "result": 11.6, "unit": "nM"},
      {"measurement": "Activity", "setting": "Mus musculus [4]", "result": "Non-Toxic"},
      {"measurement": "Activity", "setting": "Mus musculus [5]", "result": "Non-Toxic"},
      {"measurement": "IC50", "setting": "MDA-MB-231 [6]", "result": 11.7, "unit": "nM"},
      {"measurement": "Activity", "setting": "Mus musculus [7]", "result": "Non-Toxic"},
      {"measurement": "Ratio", "setting": "[8]", "result": 20},
      {"measurement": "Activity", "setting": "Mus musculus [9]", "result": "Non-Toxic"},
      {"measurement": "Activity", "setting": "[10]", "result": "Non-Toxic"},
      {"measurement": "IC50", "setting": "MDA-MB-435", "result": 10.6, "unit": "nM"},
      {"measurement": "fold change (FC)", "setting": "MDA-MB-231 [11]", "result": 5},
      {"measurement": "Activity", "setting": "Mus musculus [12]", "result": "Non-Toxic"}
    ]}
  ]
}
